UPR XBP1 act: adaptive UPR (XBP1) activation | CHO-XBP1 luciferase reporter, IRE1-XBP1 UPR activation, luminescence; percent of tunicamycin response, DMSO as zero | activation, % at 20 µM | 0.33% of 330,000 active;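 active means versus positive control, 20 µM dose yields 30% or more activation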
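Material: IRE1-XBP1 luciferase reporter CHO line / Quantity: one thousand reporter cells per well / Buffer or medium: F12 with 10% serum / Compound: 20 µM single concentration, DMSO 1% / Times: 6 h treatment, 37 °C / Detection: Steady-Glo luciferase glow luminescence, 10 min after reagent addition / Benchmarks: tunicamycin high, DMSO low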
CHOP UPR activ: apoptotic UPR (CHOP) activation | CHO-CHOP luciferase reporter, luminescence; percent of tunicamycin response over DMSO baseline | activation, % at 10 µM | 0.34% of 330,000 active;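 active means at 10 µM dose, activation of 40% or more, normalized to positive control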
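Assay system: CHO cells with stable CHOP pathway luciferase reporter; Buffer or medium: F12 plus 10% serum; Times: 16-18 h cell attachment, then 6 h compound exposure, 37 °C; Signal: luciferase luminescence; Read-out basis: percent activation relative to tunicamycin control; Control set: tunicamycin high control, DMSO low control.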
Beta2AR agonist: human beta-2 adrenergic receptor agonism by FAP; P07550; Am2.2-beta2AR cells, FAP receptor internalization, flow cytometry; response, % (test concentration not listed); 0.43% of 340,000 active; AID 504454;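 active means response above a set limit, near 3 SD of response in nonfluorescent compounds, cut at about 42% in these data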
Dynein transport: blocks dynein driven cargo transport along microtubules. 3617.4 mouse cells, GR-EGFP nuclear translocation imaging; test concentration mostly 20 µM; stimulated with dexamethasone, 1 µM; hits give low values. z-score, hits read low. 0.47% of 220,000 active. AID 1381;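 active means plate z-score of nuclear minus cytoplasmic receptor signal below a set negative limit, without overly bright fluorescence or cell loss, cut at about -3.5 in these data, passing the limit was not always enough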;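 further: z-score of nuclear minus cytoplasmic ring GR-EGFP intensity difference per well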
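Schedule: 48 h induction, then 1 h compound, then 30 min agonist, 37 °C. Buffer or medium: tetracycline-free induction medium containing charcoal-stripped FBS. Reagent: 1.0 µM final dexamethasone stimulus. Evaluation: nuclear versus cytoplasmic GR-EGFP signal, averaged per well. Signal: high-content fluorescence imaging after fixation.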
Mdm2 ligase inh: blocks human Mdm2 ubiquitin ligase activity | cell-based MDM2 ubiquitination luciferase reporter, 2 h; 0 = plate control, 100 = twice control, blank-subtracted | signal enhancement, % at 5 µM | 0.11% of 210,000 active | AID 1230 | Q00987;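 active means signal enhancement of 30% or more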;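 further: luminescence tracks abundance of the self-degrading MDM2-luciferase fusion protein; higher signal means inhibition of MDM2 E3 ligase activity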
Target sequence (Q00987 whole entry, looked up, the tested form may be a part): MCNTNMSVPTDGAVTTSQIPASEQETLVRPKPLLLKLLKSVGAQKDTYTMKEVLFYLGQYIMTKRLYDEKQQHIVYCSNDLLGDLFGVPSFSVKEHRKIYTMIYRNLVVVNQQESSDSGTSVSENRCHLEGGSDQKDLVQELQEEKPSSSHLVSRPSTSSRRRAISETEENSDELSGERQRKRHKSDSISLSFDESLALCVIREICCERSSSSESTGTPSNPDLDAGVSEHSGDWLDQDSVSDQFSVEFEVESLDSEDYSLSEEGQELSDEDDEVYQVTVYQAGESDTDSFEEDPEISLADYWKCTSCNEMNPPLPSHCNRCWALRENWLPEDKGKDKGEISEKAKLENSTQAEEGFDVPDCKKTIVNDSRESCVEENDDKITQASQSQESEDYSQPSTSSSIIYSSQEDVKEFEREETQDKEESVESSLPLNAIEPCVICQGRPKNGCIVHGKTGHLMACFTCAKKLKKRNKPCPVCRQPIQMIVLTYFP
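Assay system: mammalian cells stably expressing self-ubiquitinating, self-degrading MDM2 E3–luciferase fusion. Quantity: 2000 cells in each well. Medium: DMEM culture medium. Compound dosing: single-point 5 µM. Timing: cell settling 4 h, compound treatment 2 h, both 37 °C. Technique: luciferase luminescence. Read-out basis: percent signal gain over controls, blank-subtracted. Benchmarks: plate controls and plate blanks.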
Mdm2 MdmX PPI: disrupts the human Mdm2-MdmX interaction | 3% of 330,000 active | inhibition, % at 8 µM | O15151+Q00987 | SaOS-2 split-luciferase Mdm2/MdmX complementation, luminescence | AID 485346;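 active means inhibition of at least 50% at 8 µM in the primary screen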
Mdm2 MdmX conf: human Mdm2/MdmX binding inhibition, confirmed. shares compounds with Mdm2 MdmX PPI. luminescent assay. inhibition, % at 8 µM. 55% of 10,000 active; in the data active means inhibition above about 40%
FLuc counter: inhibits full-length luciferase, flagging false Mdm2/MdmX hits; 77% of 6,200 active; SaOS-2 full-length luciferase counterscreen, luminescence; shares compounds with Mdm2 MdmX PPI; inhibition, % at 8 µM;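 active means mean inhibition at 8 µM reaching about 37%, which flags the compound as non-specific, limit read from the data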;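 further: p53-null SaOS-2 cells with luciferase driven by a doxycycline-inducible promoter; compound on cells about two nights before reading with doxycycline added after day one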
Numbers stand for hits; - = inactive; . = not tested or not shown; + = active, no number. Hits are enriched below; roughly 3.7% of the tested compounds scored in any of these assays.

SMILES | UPR XBP1 act | CHOP UPR activ | Beta2AR agonist | Dynein transport | Mdm2 ligase inh | Mdm2 MdmX PPI | Mdm2 MdmX conf | FLuc counter
O=C(CSc1nnc(NC(=O)C2CCC2)s1)Nc1ccccc1Br | - | - | - | . | . | - | . | .
CC(=O)Nc1ccc(NC(=O)COC(=O)c2c3c(nc4ccccc24)CCN(Cc2ccccc2)C3)cc1 | - | - | - | - | - | 51 | 56 | 84
CN(Cc1ccccc1)C(=O)CC(=O)N(C)Cc1ccccc1 | - | - | - | . | . | - | . | .
COc1ccc(-c2nsc3c(N4CCCCC4C)ncnc23)cc1 (stereo unspecified) | - | - | - | - | - | 84 | 91 | -
O=C(c1ccc(Br)o1)N1CCN(c2ccc3nnc(-c4ccccc4)n3n2)CC1 | - | - | - | - | - | 58 | - | .
COc1ccc(NC(=O)C(=O)NCC2CCCN2S(=O)(=O)c2ccc(C)cc2)cc1 (stereo unspecified) | - | - | - | . | . | 66.3 | 78.5 | 104.3
Cc1ccc(NC(=O)CSCC(=O)N2CCN(c3cccc(C(F)(F)F)c3)CC2)cc1 | - | - | - | . | . | - | . | .
CCNC(=O)NC(=O)COC(=O)c1cccc(S(=O)(=O)N2CC3(C)CC2CC(C)(C)C3)c1 (stereo unspecified) | - | - | - | . | . | - | . | .
COc1ccc(CCNC(=S)Nc2cccc3ccccc23)cc1 | - | - | - | - | - | 64 | - | .
O=C(NCc1ccccc1)C(c1ccncc1)N(C(=O)c1ccccn1)c1ccccc1 (stereo unspecified) | - | - | - | . | . | - | . | .
Cn1c(-c2ccccc2)c(/C=N/NC(=O)c2cccnc2)c2ccccc21 | - | - | - | - | - | - | . | .
CN(C)CCCN(C(=O)c1ccc(S(=O)(=O)N(C)C)cc1)c1nc2cc3c(cc2s1)OCO3 | - | - | - | - | - | - | . | .
Cc1ccccc1Oc1ncnc(N)c1[N+](=O)[O-] | - | - | - | - | - | - | . | .
Cn1c(=O)c2ccccc2n(CC(=O)N2CCCc3ccccc32)c1=O | - | - | - | . | . | - | . | .
Cc1ccc(NS(=O)(=O)Cc2ccccc2)cc1Cl | - | - | - | . | . | - | . | .
CCN(CC)S(=O)(=O)c1ccc(C2=NOC3(C2)N(C)c2ccccc2C3(C)C)cc1 (stereo unspecified) | - | - | - | - | - | 72 | 69 | 79
CO/N=C/C(=N\Nc1ccc(OC)cc1)C(=O)c1ccc(OC)cc1 | - | - | - | - | - | 55 | 52 | 100
Cc1cccc(NC(=O)CC2C(=O)NC3CCCCC3N2C(=O)c2ccccc2Cl)c1 (stereo unspecified) | - | - | - | - | - | - | . | .
Cc1ccnc(NC(=O)c2cc3c(=O)oc4ccc(C)cc4c3s2)c1 | - | - | - | - | - | 70 | - | 74
CCc1cc(C(=O)N2CCN(C(=O)c3ccccc3)CC2)sc1C | - | - | - | . | . | - | . | .
Cc1oc2ccc(O)c(CN(C)C)c2c1C(=O)c1ccccc1 | - | - | - | - | - | - | . | .
COc1ccc2c(CC(=O)Nc3ncc(C)s3)coc2c1 | - | - | - | - | - | 66.4 | 65.7 | +
CC1=C([N+](=O)[O-])C(c2ccccc2Cl)NC(=O)N1C (stereo unspecified) | - | - | - | . | . | - | . | .
Cc1ccc(COC(=O)c2cc([N+](=O)[O-])ccc2N2CCOCC2)cc1 | - | - | - | . | . | 71 | 75 | 87
COc1ccccc1NS(=O)(=O)c1cc(NC(=O)C2CCCO2)ccc1C (stereo unspecified) | - | - | - | . | . | - | . | .
SMILES | UPR XBP1 act | CHOP UPR activ | Beta2AR agonist | Dynein transport | Mdm2 ligase inh | Mdm2 MdmX PPI | Mdm2 MdmX conf | FLuc counter
COc1ccc(/C=C/C(=O)c2cc(F)ccc2OC(=O)c2ccccc2C)cc1OC | - | - | - | - | - | 61 | 66 | 117
Cc1cc(N)c2cc(NC(=O)/C=C/c3ccccc3Cl)ccc2n1 | - | - | 73 | - | - | 100 | 100 | 51
O=C(Nc1cc(Sc2ccccn2)cc([N+](=O)[O-])c1)c1ccc(Cl)cc1 | - | - | - | - | - | 52 | - | .
CCn1c(SCC(=O)N2c3ccccc3CCc3ccccc32)nc2c1c(=O)n(C)c(=O)n2C | - | - | - | - | . | - | . | .
O=C(N/N=C/c1ccc(Br)cc1)c1ccc(NC(=O)c2ccccc2)cc1 | . | . | - | . | . | . | . | .
COc1ccc(Br)cc1CN1CCC(N2CCCC2)CC1 | - | - | - | . | . | - | . | .
Cn1c(-c2ccccc2)cc2c3no[n+]([O-])c3ccc21 | - | - | - | - | - | 58 | 73 | 53
N#C/C(=C1/C(=O)Nc2ccc(Br)cc21)c1ccccn1 | - | - | - | - | - | - | . | .
CC(C)N(C(=O)[C@H]1CC(CC(=O)NCc2cccc(C(F)(F)F)c2)C(=O)N2CCc3c([nH]c4ccccc34)[C@]12C)C(C)C (stereo partly specified) | - | - | - | . | . | 64 | - | .
CCOc1ccc(Nc2ccnc3cc(Cl)ccc23)cc1 | - | - | - | - | - | - | . | .
Fc1ccc(NC(=S)NNc2ncc(C(F)(F)F)cc2Cl)c(F)c1 | - | - | - | - | - | 77.3 | 48.8 | 66.8
CSCc1c(C(=O)NCCc2ccccn2)oc2ccccc12 | - | - | - | . | . | - | . | .
C/C(=N/NC(=O)c1cccs1)c1ccc(NC(=O)COc2ccc(Cl)cc2Cl)cc1 | - | - | - | - | - | 75 | - | .
CCOC(=O)c1c(-c2ccccc2)oc2ccc(OCC(O)CN(C)C)cc12 (stereo unspecified) | - | - | - | . | . | 73.7 | - | -

Source: PubChem
